The source of these data is the array DNA melting data of Ke et al. (doi:10.1101/2024.01.08.574731).

The nature of series [1]: melting temperature; fluorescence melt of hairpins on a sequencing array, two-state fit, raised by 9.35 °C to match UV melts. The settings on record: sodium 0.088 M. In outline:
(§1)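 Folding enthalpy and melting temperature come from bootstrapped two-state fits to Cy3 fluorescence of library hairpins carrying annealed Cy3 and quencher oligos on a sequenced MiSeq flow cell. Imaging was done in 50 mM Na-HEPES pH 8.0, 25 mM NaCl, stepping by 2.5 °C up to 60 °C, and signals were normalised to pre-quench Cy3 and to control constructs. Results of four replicates were combined by inverse variance, and fitted temperatures were raised by 9.35 °C to match UV melts.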

Series [2] can be described thus: folding enthalpy; higher = less favourable; fluorescence melt of hairpins on a sequencing array, two-state fit. To be noted: sodium 0.088 M. In outline:
as §1

CGCAACGGAAACGTCGCG (((.(((....))).))): the Tm in series [1] stood at 52.1 °C. Further, the folding enthalpy in series [2] was -42.6 kcal/mol.

Take CGCAACGGAAACGTGCG (((.(((....)))))): the Tm in series [1] was 56.5 °C. For the same sequence, the folding enthalpy in series [2] was -31.8 kcal/mol.

In the case of CGCAAGCGGAAACGCGCG (((..(((....)))))), the Tm in series [1] was found to be 56.9 °C. The folding enthalpy in series [2] is -22 kcal/mol.

As to CGCAATCGGAAACGAGCG (((..(((....)))))), the Tm in series [1] turned out to be 42.4 °C. Moreover, in series [2], the folding enthalpy is -25.4 kcal/mol.

For CGCACACGGAAACGTGCG (((..(((....)))))), in series [1], the Tm worked out at 52.9 °C. For the same sequence, the folding enthalpy in series [2] was -22 kcal/mol.

In the case of CGCACGGAAACGTTGGCG ((((((....)))..))), the Tm in series [1] came out at 45.4 °C. Also, the folding enthalpy in series [2] was -37.8 kcal/mol.

On to CGCCAACGGAAACGTGCG (((..(((....)))))), for which the Tm in series [1] was found to be 45.5 °C. In series [2], the folding enthalpy was -26 kcal/mol.

With CGCCAGCGGAAACGCGCG (((..(((....)))))), the Tm in series [1] is 50.6 °C. Moreover, the folding enthalpy in series [2] is -23.4 kcal/mol.

In the case of CGCCCCGGAAACGGAGCG (((.(((....))).))), in series [1], the Tm came out at 56.5 °C. Further, the folding enthalpy in series [2] is -39.3 kcal/mol.

With CGCCCCGGAAACGGTGCG (((.(((....))).))), the Tm in series [1] stood at 53.9 °C. In series [2], the folding enthalpy is -49.4 kcal/mol.

Consider CGCCCGCGGAAACGCGCG (((..(((....)))))), for which, in series [1], the Tm was 42.4 °C. In series [2], the folding enthalpy is -8.68 kcal/mol.

Consider CGCCGCCGGAAACGGGCG (((..(((....)))))), for which the Tm in series [1] came out at 51.9 °C. Besides, the folding enthalpy in series [2] is -16.5 kcal/mol.

Turning to CGCCGCGGAAACGCTGCG (((.(((....))).))), the Tm in series [1] is 57.6 °C. In addition, in series [2], the folding enthalpy is -37.6 kcal/mol.

Take CGCCTCGGAAACGACGCG (((.(((....))).))): in series [1], the Tm worked out at 45.7 °C. The folding enthalpy in series [2] is -33.9 kcal/mol.

As to CGCCTCGGAAACGATGCG (((.(((....))).))), the Tm in series [1] is 49.9 °C. In series [2], the folding enthalpy is -48 kcal/mol.

On to CGCCTTCGGAAACGAGCG (((..(((....)))))), for which the Tm in series [1] was 36.3 °C. In series [2], the folding enthalpy is -13.6 kcal/mol.

For CGCGACGGAAACGTGCG (((.(((....)))))), the Tm in series [1] is 55.3 °C. Further, in series [2], the folding enthalpy is -28.3 kcal/mol.

Take CGCGCGGAAACGCAAGCG ((((((....)))..))): in series [1], the Tm worked out at 56.8 °C. For the same sequence, the folding enthalpy in series [2] was -34 kcal/mol.

Regarding CGCGCGGAAACGCACGCG ((((((....)))..))), in series [1], the Tm amounted to 57.1 °C. Besides, the folding enthalpy in series [2] was -22.1 kcal/mol.

As for CGCGGAAAAGTCCGCG ((((((....)))))), the Tm in series [1] was 60.9 °C. In addition, the folding enthalpy in series [2] was -38.4 kcal/mol.

On to CGCGGAAAATCCGCG ((((((...)))))), for which the Tm in series [1] was 62.3 °C. For the same sequence, the folding enthalpy in series [2] was -42.4 kcal/mol.

For CGCGGAAAATTCCGCG ((((((....)))))), in series [1], the Tm came to 68.3 °C. Also, the folding enthalpy in series [2] is -32 kcal/mol.

For CGCGGAAAGATCCGCG ((((((....)))))), the Tm in series [1] amounted to 64.2 °C. Also, in series [2], the folding enthalpy is -33.8 kcal/mol.

Take CGCGGAACATCCGCG ((((((...)))))): in series [1], the Tm is 69 °C. In addition, the folding enthalpy in series [2] is -27.5 kcal/mol.

Consider CGCGGAAGATCCGCG ((((((...)))))), for which, in series [1], the Tm was 69.1 °C. Moreover, the folding enthalpy in series [2] was -26.5 kcal/mol.

For the sequence CGCGGACAATCCGCG ((((((...)))))), the Tm in series [1] worked out at 67.7 °C. Moreover, the folding enthalpy in series [2] is -26.4 kcal/mol.

In the case of CGCGGACGATTCCGCG ((((((....)))))), the Tm in series [1] was 69 °C. Moreover, the folding enthalpy in series [2] was -29.1 kcal/mol.

CGCGGACGGATCCGCG ((((((....)))))): the Tm in series [1] is 68.7 °C. Moreover, the folding enthalpy in series [2] was -28.8 kcal/mol.

In the case of CGCGGAGCTGTCCGCG ((((((....)))))), the Tm in series [1] was 67.1 °C. Moreover, the folding enthalpy in series [2] was -20.9 kcal/mol.

For CGCGGAGCTTTCCGCG ((((((....)))))), the Tm in series [1] came to 68.2 °C. In addition, in series [2], the folding enthalpy was -20.8 kcal/mol.

Regarding CGCGGATCTCTCCGCG ((((((....)))))), the Tm in series [1] is 66.8 °C. For the same sequence, in series [2], the folding enthalpy was -51 kcal/mol.

Regarding CGCGGATGACTCCGCG ((((((....)))))), the Tm in series [1] stood at 66.7 °C. Besides, the folding enthalpy in series [2] was -43.1 kcal/mol.

On to CGCGGCCGGAAACGGGCG (((..(((....)))))), for which, in series [1], the Tm stood at 65.6 °C. In series [2], the folding enthalpy is -12.1 kcal/mol.

CGCGTCGGAAACGAGCG (((.(((....)))))): the Tm in series [1] amounted to 54.9 °C. Besides, in series [2], the folding enthalpy was -31.7 kcal/mol.

In the case of CGCTACGGAAACGTCGCG (((.(((....))).))), in series [1], the Tm worked out at 51.9 °C. In series [2], the folding enthalpy is -39.3 kcal/mol.

Take CGCTATCGGAAACGAGCG (((..(((....)))))): the Tm in series [1] came out at 41.8 °C. In series [2], the folding enthalpy is -27.1 kcal/mol.

For CGCTCCGGAAACGGGCG (((.(((....)))))), in series [1], the Tm turned out to be 54.1 °C. Moreover, in series [2], the folding enthalpy is -32.5 kcal/mol.
